Reference: ChEMBL document CHEMBL1142613, “Characterization of the major metabolite of sampangine in rats” (J Nat Prod, 2000)
In brackets after ≈: the same amount, converted by molar mass. Activity calls are given as the source filed them. The rule behind the calls is not given here.

Experiments:
Cryptococcus neoformans [1] = test: Antifungal activity against Cryptococcus neoformans ATCC 52657 at 100 ug/mL after 48 hrs by bioautography; format: functional; conditions: ATCC 52657, 48 h, read-out: IZ
Method in brief: (§1)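 Bioautography at a test concentration of 100 µg/mL; activity recorded as zone of inhibition in mm. Media were yeast nitrogen broth for C. albicans and Mycophil broth for C. neoformans.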

Bacillus subtilis = test: Antibacterial activity against Bacillus subtilis ATCC 6333; format: functional, organism-based
Method in brief: (§2)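 Colorimetric oxidation-reduction broth assay, with Alamar blue dye added as an indicator of the organism's metabolic activity; result expressed as MIC in µg/mL; streptomycin served as positive control.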

Cryptococcus neoformans [2] = test: Antifungal activity against Cryptococcus neoformans ATCC 52657 at 100 ug/mL after 48 hrs by agar well diffusion method; format: functional; conditions: ATCC 52657, 48 h, read-out: IZ
Method in brief: (§3)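 Agar well diffusion at a test concentration of 100 µg/mL; activity read as zone of inhibition diameter in mm. C. albicans was grown in yeast nitrogen broth, C. neoformans in Mycophil broth.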

Candida albicans [3] = test: Antifungal activity against Candida albicans NIH B311 at 100 ug/mL after 24 hrs by agar well diffusion method; format: functional; conditions: read-out: IZ; method in brief: as §3
Escherichia coli = test: Antibacterial activity against Escherichia coli ATCC 10536; format: functional, organism-based; method in brief: as §2
Staphylococcus aureus = test: Antibacterial activity against Staphylococcus aureus ATCC 6538; format: functional, organism-based; method in brief: as §2
Candida albicans [4] = test: Antifungal activity against Candida albicans NIH B311 after 24 hrs by twofold serial dilution method; format: functional
Method in brief: (§4)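 Two-fold serial broth macrodilution. C. albicans was grown in yeast nitrogen broth and incubated 24 h; C. neoformans in Mycophil broth, 48 h; both at 37 °C. MIC taken as the lowest concentration visually inhibiting growth. Footnote notes one test sample was run in Eugon by a microplate method.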

Pseudomonas aeruginosa = test: Antibacterial activity against Pseudomonas aeruginosa ATCC 15442; format: functional, organism-based; method in brief: as §2
Cryptococcus neoformans [5] = test: Antifungal activity against Cryptococcus neoformans ATCC 52657 after 48 hrs by twofold serial dilution method; format: functional; conditions: ATCC 52657, 48 h; method in brief: as §4
Candida albicans [6] = test: Antifungal activity against Candida albicans NIH B311 at 100 ug/mL after 24 hrs by bioautography; format: functional; conditions: read-out: IZ; method in brief: as §1

MIC (Candida albicans [4])	MIC (Cryptococcus neoformans [5])	Structure (SMILES)	zone of inhibition at 100 µg/mL (Cryptococcus neoformans [1])	Activity (Bacillus subtilis)	zone of inhibition at 100 µg/mL (Cryptococcus neoformans [2])	zone of inhibition at 100 µg/mL (Candida albicans [3])	Activity (Escherichia coli)	Activity (Staphylococcus aureus)	Activity (Pseudomonas aeruginosa)	zone of inhibition at 100 µg/mL (Candida albicans [6])
> 25 µg/mL	> 25 µg/mL	O=C(O)[C@H]1O[C@@H](Oc2c3c4c(ccnc4c4ccccc24)C=CN3)[C@H](O)[C@@H](O)[C@@H]1O	35 mm	inactive	26 mm	6 mm	inactive	inactive	inactive	–
3.12 µg/mL (≈ 13.4 µM)	0.2 µg/mL (≈ 0.861 µM)	O=C1c2ccccc2-c2nccc3ccnc1c23 [SAMPANGINE]	35 mm	–	35 mm	10 mm	–	–	–	10 mm
